pEC50: −log10 of the molar value. The source made the active and inactive calls. No cut-off for these calls is given here.
How the values were obtained:
MCF-10A = test: Phototoxicity against human MCF10A cells preincubated for 5 mins followed by compound washout and subsequent UV irradiation at 1.5 J/cm2 for 5 mins measured after 72 hrs by MTT assay; type: cell-based; details: light or radiation study
Outline: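 Compounds were diluted in DMSO (0.5% final), applied in triplicate for 5 min, then washed out with PBS. After medium removal, cells were irradiated on ice for 5 min at 365 nm (1.5 J/cm²) and then kept 72 h at 37 °C. Viability was read by MTT at 540 nm and expressed relative to 0.5% DMSO controls given the same treatment. EC50 is the concentration killing 50%, as the mean ± SD of at least three experiments.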

[1] = Dark toxicity against human A375 cells preincubated for 5 mins followed by compound washout and measured after 72 hrs by MTT assay; type: cell-based, A-375
Outline: (§1)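 Cells were plated and allowed to attach overnight. Compounds were diluted in DMSO (0.5% final), with each concentration in triplicate, and applied for 5 min. Cells were then washed in PBS and given fresh medium. Without irradiation, cells were held 72 h at up to 50 μM. MTT (5 mg/mL stock) was added for 4 h, crystals were dissolved in SDS/HCl overnight, and absorbance was read at 540 nm. CC50 is the concentration killing 50% of cells, taken as the mean of at least three experiments.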

[2] = Dark toxicity against human MCF7 cells preincubated for 5 mins followed by compound washout and measured after 72 hrs by MTT assay; type: cell-based; outline: as §1
A-375 = test: Phototoxicity index, ratio of CC50 for human A375 cells to EC50 for human A375 cells under UV irradiation at 1.5 J/cm2
MCF7 [3] = test: Phototoxicity index, ratio of CC50 for human MCF7 cells to EC50 for human MCF7 cells under UV irradiation at 1.5 J/cm2
[4] = Selectivity index, ratio of EC50 for human MCF10A cells under UV irradiation at 1.5 J/cm2 to EC50 for human A375 cells under UV irradiation at 1.5 J/cm2; type: toxicity; details: MCF10A cells versus A375 cells, read-out: Ratio EC50
Outline: (§2)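 SI is the EC50 under irradiation in non-tumor MCF10A cells divided by the EC50 under irradiation in the tumor line. Both were MTT read-outs 72 h after 1.5 J/cm² at 365 nm.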

[5] = Selectivity index, ratio of EC50 for human MCF10A cells under UV irradiation at 1.5 J/cm2 to EC50 for human HT-29 cells under UV irradiation at 1.5 J/cm2; type: toxicity; details: MCF10A cells versus HT-29 cells, read-out: Ratio EC50; outline: as §2
[6] = Selectivity index, ratio of EC50 for human MCF10A cells under UV irradiation at 1.5 J/cm2 to EC50 for human MCF7 cells under UV irradiation at 1.5 J/cm2; type: toxicity; details: MCF10A cells versus MCF7 cells, read-out: Ratio EC50; outline: as §2
MCF7 [7] = test: Cell cycle arrest in human MCF7 cells assessed as accumulation at subG1 phase at EC25 after 24 hrs under UV-irradiation by propidium iodide staining-based flow cytometric analysis (reference value: 4.8%); type: functional
MCF7 [8] = test: Cell cycle arrest in human MCF7 cells assessed as accumulation at G0/G1 phase at EC25 after 24 hrs under UV-irradiation by propidium iodide staining-based flow cytometric analysis (reference value: 44.2%); type: functional
MCF7 [9] = test: Cell cycle arrest in human MCF7 cells assessed as accumulation at S phase at EC25 after 24 hrs under UV-irradiation by propidium iodide staining-based flow cytometric analysis (reference value: 24.7%); type: functional
MCF7 [10] = test: Induction of apoptosis in human MCF7 cells assessed as apoptotic cells at EC25 to EC75 after 4 hrs in presence of photoirradiation by Annexin V-FITC/propidium iodide staining-based flow cytometric analysis relative to control; type: functional
MCF7 [11] = test: Induction of lysosomal activation in human MCF7 cells assessed as late apoptotis at 2 uM after 2 hrs in presence of UV irradiation by Lysotracker Green DND 26 staining-based confocal microscopic analysis; type: functional, cell-based
Outline: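 MCF7 cells (4x10⁵) on glass slides were loaded with LysoTracker Green DND-26 (175 nM) for 45 min in phenol-red-free, serum-free medium, before 2 µM compound with or without UV activation. Cells were fixed in 2% PFA 20 min or 2 h after UV and imaged confocally (ex 488 nm, em 500–530 nm). Controls were untreated cells with and without irradiation, and cells given PMA (400 nM).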

MCF7 [12] = test: Cell cycle arrest in human MCF7 cells assessed as accumulation of cells at subG1 phase at EC50 after 24 hrs under UV-irradiation by propidium iodide staining-based flow cytometric analysis (reference value: 4.8%); type: functional
MCF7 [13] = test: Cell cycle arrest in human MCF7 cells assessed as accumulation of cells at G2/M phase at EC50 after 24 hrs under UV-irradiation by propidium iodide staining-based flow cytometric analysis (reference value: 26.3%); type: functional
MCF7 [14] = test: Cell cycle arrest in human MCF7 cells assessed as accumulation of cells at subG1 phase at EC75 after 24 hrs under UV-irradiation by propidium iodide staining-based flow cytometric analysis (reference value: 4.8%); type: functional
MCF7 [15] = test: Cell cycle arrest in human MCF7 cells assessed as accumulation of cells at G0/G1 phase at EC75 after 24 hrs under UV-irradiation by propidium iodide staining-based flow cytometric analysis (reference value: 44.2%); type: functional

COc1ccc(-c2nc3c(nc(C)c4ccc(-c5ccccc5)nc43)o2)cc1
pEC50 (MCF-10A): 6.06
CC50 at 72 h [1]: > 50 µM
CC50 at 72 h [2]: > 50 µM
Ratio CC50/EC50 (A-375): >4545
Ratio CC50/EC50 (MCF7 [3]): >5000
selectivity ratio [4]: 79
selectivity ratio [5]: 72
selectivity ratio [6]: 86
Activity (MCF7 [7]): 4.3%
Activity (MCF7 [8]): 44.1%
Activity (MCF7 [9]): 24.8%
Activity (MCF7 [10]): 34 - 50%
Activity (MCF7 [11]): Active
Activity (MCF7 [12]): 4.4%
Activity (MCF7 [13]): 26.9%
Activity (MCF7 [14]): 4.4%
Activity (MCF7 [15]): 42.4%
